Results as given in ChEMBL document CHEMBL3856197 (Eur J Med Chem, 2016).
Active and inactive are the calls of the source. No cut-off for these calls is given here.

What was measured:
Mus musculus [1] = organism: Mus musculus; assay: Cytotoxicity against BMOL-NT cells assessed as doubling time at 0 to 10 uM; type: toxicity, cell-based
Procedure, shortened: (§1)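 BMOL-NT (low passage, p<15) or BMOL-T (p>30) mouse liver progenitor cells in Williams' E medium. Seeded at 1,500 (NT) or 1,000 (T) cells per well, allowed to attach, then compound added as 2x solution to 1x final. Cellavista imaging twice daily for 5 days or until 80% confluent. Log % well coverage plotted against time; doubling time taken from log-phase linear portion.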

[2] = Anticancer activity against BMOL-T cells assessed as doubling time at 0 to 6 uM; type: functional, Mus musculus; procedure, shortened: as §1
[3] = Anticancer activity against BMOL-T cells assessed as doubling time at 8 uM; type: functional, Mus musculus; procedure, shortened: as §1
[4] = Anticancer activity against BMOL-T cells assessed as doubling time at 10 uM; type: functional, Mus musculus; procedure, shortened: as §1
BMOL-T [5] = assay: Anticancer activity against BMOL-T cells assessed as cell growth inhibition at 10 uM; type: functional, cell-based; conditions: Mus musculus; procedure, shortened: as §1
[6] = Growth inhibition of BMOL-T cells assessed as increase in doubling time at 8 uM after 2 days relative to control; type: functional, Mus musculus; design: scale not given: the % may be the effect or the level left; procedure, shortened: as §1
[7] = Growth inhibition of BMOL-T cells assessed as increase in doubling time at 10 uM after 2 days relative to control; type: functional, Mus musculus; design: scale not given: the % may be the effect or the level left; procedure, shortened: as §1
[8] = Antimitotic activity against BMOL-NT cells assessed as reduction in mitotic index at 10 uM measured after 3 days by phosphohistone H3 staining-based method; type: cell-based; design: scale not given: the % may be the effect or the level left; conditions: mouse, 72 h
Procedure, shortened: (§2)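 BMOL-NT or BMOL-T cells, compound at 10 μM for three days. Fixed in 4% paraformaldehyde/0.1% Triton X-100, then phospho-histone H3 antibody 60 min at room temperature with nuclear counterstain, Cellavista imaging. Colcemid 1 μg/mL overnight as positive control. Mitotic index is % positive cells per well, mean of replicate wells, three cell lots.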

[9] = Antimitotic activity against BMOL-T cells assessed as mitotic index at 10 uM measured after 3 days by phosphohistone H3 staining-based method relative to control; type: functional, Mus musculus; procedure, shortened: as §2
[10] = Induction of apoptosis in BMOL-NT cells assessed as increase in fragmented DNA at 10 uM measured after 3 days relative to control; type: cell-based; conditions: mouse, 72 h
Procedure, shortened: (§3)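 BMOL-NT or BMOL-T cells, compound at 10 μM for three days. Fixed in 4% paraformaldehyde/0.1% Triton X-100, DNA fragmentation labelling reaction 60 min at 37 °C, nuclear dye 5 min, Cellavista imaging. Cisplatin 8 μg/mL for 24 h as positive control. Apoptotic index is % cells with fragmented DNA per well, three cell lots.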

[11] = Induction of apoptosis in BMOL-T cells assessed as increase in fragmented DNA at 10 uM measured after 3 days relative to control; type: functional, Mus musculus; procedure, shortened: as §3
[12] = biological target: T1, Nuclear factor NF-kappa-B p100 subunit (Mus musculus) (UniProt Q9WTK5); assay: Inhibition of NF-kappaB2 in BMOL-T cells assessed as reduction in p52 formation by western blot analysis relative to control; type: cell-based; conditions: concentration not given here
T1 sequence (whole entry): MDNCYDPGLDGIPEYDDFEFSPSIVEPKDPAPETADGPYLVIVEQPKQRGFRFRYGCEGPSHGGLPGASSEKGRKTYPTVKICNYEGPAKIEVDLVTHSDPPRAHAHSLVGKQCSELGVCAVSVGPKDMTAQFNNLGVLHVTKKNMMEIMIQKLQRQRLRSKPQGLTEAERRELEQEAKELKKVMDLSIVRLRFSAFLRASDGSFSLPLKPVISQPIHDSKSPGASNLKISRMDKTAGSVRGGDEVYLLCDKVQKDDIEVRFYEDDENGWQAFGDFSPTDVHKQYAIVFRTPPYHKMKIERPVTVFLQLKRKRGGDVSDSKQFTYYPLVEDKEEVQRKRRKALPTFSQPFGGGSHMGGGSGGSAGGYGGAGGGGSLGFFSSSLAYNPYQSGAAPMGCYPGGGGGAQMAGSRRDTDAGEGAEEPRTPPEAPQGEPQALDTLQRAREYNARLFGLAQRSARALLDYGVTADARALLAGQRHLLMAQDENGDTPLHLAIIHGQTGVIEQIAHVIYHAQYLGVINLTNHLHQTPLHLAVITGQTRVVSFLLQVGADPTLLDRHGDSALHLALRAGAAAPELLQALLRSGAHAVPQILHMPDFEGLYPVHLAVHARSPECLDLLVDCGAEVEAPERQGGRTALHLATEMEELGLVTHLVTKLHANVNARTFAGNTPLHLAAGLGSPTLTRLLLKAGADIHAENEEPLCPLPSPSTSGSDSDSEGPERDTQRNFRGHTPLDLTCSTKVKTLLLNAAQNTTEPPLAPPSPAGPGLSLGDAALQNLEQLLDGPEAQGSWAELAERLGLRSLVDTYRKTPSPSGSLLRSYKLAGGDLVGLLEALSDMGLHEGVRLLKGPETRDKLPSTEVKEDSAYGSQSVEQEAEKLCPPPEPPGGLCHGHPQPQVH
Procedure, shortened: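 BMOL-T cells exposed to compound as in the growth assay, lysed in DISC buffer. Western blot with primary antibodies overnight and HRP secondaries 1 h, all diluted in 5% skim milk in TBS-T, chemiluminescent detection. Bands normalised to β-actin; p52/p100 ratio and phospho-p65 compared with control.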

[13] = Growth inhibition of BMOL-NT cells; type: cell-based; conditions: mouse; procedure, shortened: as §1
[14] = Growth inhibition of BMOL-T cells; type: functional; conditions: Mus musculus; procedure, shortened: as §1
Mus musculus [15] = organism: Mus musculus; assay: Cytotoxicity against BMOL-NT cells assessed as cell growth inhibition at 10 uM; type: toxicity, cell-based; procedure, shortened: as §1
Mus musculus [16] = organism: Mus musculus; assay: Cytotoxicity against BMOL-NT cells assessed as induction of cell death up to 100 uM; type: toxicity, cell-based
Procedure, shortened: (§4)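 Mouse bipotential oval (liver progenitor) line BMOL-NT (passage <15) grown in Williams' E medium with 5% FBS, EGF, IGF-II and insulin. Plated at 1,500 cells/well; next day compound added as a 2x solution to give 1x final. Confluency imaged on Cellavista twice daily for 5 days or until 80% confluent. Growth curves plotted from log confluency; doubling time taken from the log-phase linear portion.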

Mus musculus [17] = organism: Mus musculus; assay: Cytotoxicity against BMOL-NT cells assessed as induction of cell death at 100 uM; type: toxicity, cell-based; procedure, shortened: as §4
BMOL-T [18] = assay: Anticancer activity against BMOL-T cells assessed as cell growth inhibition at 100 uM; type: functional, cell-based; conditions: Mus musculus; procedure, shortened: as §1
[19] = Growth inhibition of BMOL-NT cells assessed as doubling time at 8 uM (reference value: 29 to 32.5 hrs); type: cell-based; conditions: mouse; procedure, shortened: as §1
[20] = Growth inhibition of BMOL-NT cells assessed as doubling time at 10 uM (reference value: 29 to 32.5 hrs); type: cell-based; conditions: mouse; procedure, shortened: as §1
[21] = Growth inhibition of BMOL-NT cells assessed as increase in doubling time at 8 uM after 2 days relative to control; type: cell-based; design: scale not given: the % may be the effect or the level left; conditions: mouse, 48 h; procedure, shortened: as §1
[22] = Growth inhibition of BMOL-NT cells assessed as increase in doubling time at 10 uM after 2 days relative to control; type: cell-based; design: scale not given: the % may be the effect or the level left; conditions: mouse, 48 h; procedure, shortened: as §1
[23] = Growth inhibition of BMOL-T cells assessed as doubling time at 8 uM (reference value: 27 to 34 hrs); type: functional, Mus musculus; procedure, shortened: as §1
[24] = Growth inhibition of BMOL-T cells assessed as doubling time at 10 uM (reference value: 27 to 34 hrs); type: functional, Mus musculus; procedure, shortened: as §1
[25] = Growth inhibition of BMOL-NT cells assessed as population doubling time at 0.5 uM (reference value: 29 to 32.5 hrs); type: cell-based; conditions: mouse; procedure, shortened: as §1
[26] = Growth inhibition of BMOL-NT cells assessed as population doubling time at 1 uM (reference value: 29 to 32.5 hrs); type: cell-based; conditions: mouse; procedure, shortened: as §1
[27] = Growth inhibition of BMOL-NT cells assessed as population doubling time at 2 uM (reference value: 29 to 32.5 hrs); type: cell-based; conditions: mouse; procedure, shortened: as §1
[28] = Growth inhibition of BMOL-NT cells assessed as doubling time at 4 uM (reference value: 29 to 32.5 hrs); type: cell-based; conditions: mouse; procedure, shortened: as §1
[29] = Growth inhibition of BMOL-T cells assessed as doubling time at 0.5 uM (reference value: 27 to 34 hrs); type: functional, Mus musculus; procedure, shortened: as §1
[30] = Growth inhibition of BMOL-T cells assessed as doubling time at 1 uM (reference value: 27 to 34 hrs); type: functional, Mus musculus; procedure, shortened: as §1
[31] = Growth inhibition of BMOL-T cells assessed as doubling time at 2 uM (reference value: 27 to 34 hrs); type: functional, Mus musculus; procedure, shortened: as §1
[32] = system: BMOL-NT cells (Mus musculus); assay: Growth inhibition of BMOL-NT cells at 10 uM after 2 days relative to control; conditions: 48 h, read-out: GI

CC(C)c1ccc(Nc2cccc3c2C(=O)N(C2CCC(=O)NC2=O)C3=O)cc1 (stereo not drawn)
Time (Mus musculus [1]): 31 h
Time [2]: 23 h
Time [3]: 26 h
Time [4]: 30 h
growth inhibition (GI) (BMOL-T [5]): Active
Activity [6]: 11%
Activity [7]: 26 - 27%
Activity [8]: Non-Toxic
Activity [9]: 34%
fold change (FC) [10]: 1.5
fold change (FC) [11]: 1.6 - 4
inhibition [12]: 30%
GI50 [13]: 60 µM
GI50 [14]: 40 µM
Activity (Mus musculus [15]): Non-Toxic

O=CC#Cc1cccc2c1C(=O)N(C1CCC(=O)NC1=O)C2=O (racemic)
Activity (Mus musculus [16]): Non-Toxic

CCCCCc1ccc(Nc2ccc3c(c2)C(=O)N(C2CCC(=O)NC2=O)C3=O)cc1 (stereo not drawn)
growth inhibition (GI) (BMOL-T [5]): Active
GI50 [13]: 60 µM
GI50 [14]: 60 µM
Activity (Mus musculus [15]): Non-Toxic

O=CC#Cc1ccc2c(c1)C(=O)N(C1CCC(=O)NC1=O)C2=O (stereo not drawn)
Activity (Mus musculus [16]): Non-Toxic

CC(C)(C)c1ccc(Nc2ccc3c(c2)C(=O)N(C2CCC(=O)NC2=O)C3=O)cc1 (stereo not drawn)
Activity (Mus musculus [17]): Toxic
growth inhibition (GI) (BMOL-T [18]): Active
GI50 [13]: 100 µM
GI50 [14]: 100 µM

CCCCCc1ccc(Nc2cccc3c2C(=O)N(C2CCC(=O)NC2=O)C3=O)cc1 (stereo not drawn)
Activity (Mus musculus [17]): Toxic
growth inhibition (GI) (BMOL-T [18]): Active
GI50 [13]: 100 µM
GI50 [14]: 100 µM

CNC(=O)c1cc(Oc2ccc(NC(=O)Nc3ccc(Cl)c(C(F)(F)F)c3)cc2)ccn1 [SORAFENIB]
Time [19]: 58 to 74 h
Time [20]: 68 h
Activity [21]: 100 to 128%
Activity [22]: 101 to 134%
Time [23]: 65 to 66 h
Time [24]: 79 h
Activity [6]: 36 - 144%
Activity [7]: 193 - 235%
Activity [8]: 66 to 87%
Activity [9]: 62%
fold change (FC) [10]: 2.5 to 18.1
fold change (FC) [11]: 38
Time [25]: 31.9 to 32.5 h
Time [26]: 32.5 to 34.7 h
Time [27]: 33.3 to 33.7 h
Time [28]: 37.4 to 37.9 h
Time [29]: 28.05 to 35 h
Time [30]: 33.2 to 34.2 h
Time [31]: 34.4 to 35 h
inhibition of growth at 10 µM [32]: 70%

Nc1cccc2c1CN(C1CCC(=O)NC1=O)C2=O (stereo not drawn) [LENALIDOMIDE]
Activity (Mus musculus [17]): Toxic
GI50 [13]: 100 µM

O=C1CCC(N2C(=O)c3ccccc3C2=O)C(=O)N1 (stereo not drawn) [THALIDOMIDE]
Activity (Mus musculus [17]): Toxic
GI50 [13]: 100 µM
